# Tests used:
# [1] = Inhibition of IL-1 induced p38 MAPK phosphorylation level in wild type mouse MEF cells at 500 nM incubated for 1 hr followed by IL-1 stimulation by Western blot analysis relative to control; type: functional
# [2] = target: Cyclin-dependent kinase 16 (Homo sapiens) (UniProt Q00536); test: Inhibition of PCTAIRE1 Lys1 labeling site in human A-375 cells at 0.5 uM by KiNativ Profiling analysis relative to control; type: cell-based
# [3] = target: Calcium/calmodulin-dependent protein kinase type II subunit gamma (Homo sapiens) (UniProt Q13555); test: Inhibition of CaMK2g Lys1 labeling site harbouring TSTQEYAAKIINTK in human A-375 cells at 0.5 uM by KiNativ Profiling analysis relative to control; type: cell-based
# Summary of the method: (§1)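 Live A375 melanoma cells were treated with compound at 5 or 0.5 μM. The cells were then lysed, and the lysates were labeled with a lysine-reactive ATP or ADP-biotin acyl probe (KiNativ). Inhibition is the compound's protection of each kinase labeling-site peptide from probe labeling, relative to untreated control.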
# [4] = target: Receptor tyrosine-protein kinase erbB-3 (Homo sapiens) (UniProt P21860); test: Inhibition of HER3/ErbB3 ACT labeling site in human A-375 cells at 0.5 uM by KiNativ Profiling analysis relative to control; type: cell-based
# [5] = target: Mitogen-activated protein kinase 10 (Homo sapiens, UniProt P53779); test: Inhibition of JNK3 (unknown origin) Lys2 labeling site by KiNativ Profiling analysis
# [6] = target: T1, Mitogen-activated protein kinase kinase kinase 3 (Homo sapiens) (UniProt Q99759); test: Inhibition of MAP3K3 Lys1 labeling site in human A-375 cells at 5 uM by KiNativ Profiling analysis relative to control; type: cell-based
# T1 sequence (whole entry): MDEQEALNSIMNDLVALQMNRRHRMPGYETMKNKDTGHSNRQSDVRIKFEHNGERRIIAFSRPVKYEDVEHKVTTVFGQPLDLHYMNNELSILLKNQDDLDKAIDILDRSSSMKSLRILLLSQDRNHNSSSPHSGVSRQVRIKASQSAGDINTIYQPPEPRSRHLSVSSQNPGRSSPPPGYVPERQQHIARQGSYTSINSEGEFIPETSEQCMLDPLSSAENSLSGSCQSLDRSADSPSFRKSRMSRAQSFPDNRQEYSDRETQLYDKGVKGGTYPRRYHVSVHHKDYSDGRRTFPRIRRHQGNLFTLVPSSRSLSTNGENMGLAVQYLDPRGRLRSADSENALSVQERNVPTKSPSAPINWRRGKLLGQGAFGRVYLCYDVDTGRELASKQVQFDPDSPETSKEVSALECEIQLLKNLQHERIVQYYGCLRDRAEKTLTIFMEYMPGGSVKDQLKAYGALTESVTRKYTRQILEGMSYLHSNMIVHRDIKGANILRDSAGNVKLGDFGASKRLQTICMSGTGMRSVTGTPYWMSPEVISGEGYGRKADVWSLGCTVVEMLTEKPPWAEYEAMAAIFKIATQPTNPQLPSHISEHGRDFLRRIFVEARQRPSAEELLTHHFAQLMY
# [7] = target: Calcium/calmodulin-dependent protein kinase type II subunit delta (Homo sapiens) (UniProt Q13557); test: Inhibition of CaMK2d Lys1 labeling site in human A-375 cells at 0.5 uM by KiNativ Profiling analysis relative to control; type: cell-based; summary of the method: as §1
# [8] = target: Receptor tyrosine-protein kinase erbB-3 (Homo sapiens) (UniProt P21860); test: Inhibition of HER3/ErbB3 ACT labeling site in human A-375 cells at 0.05 uM by KiNativ Profiling analysis relative to control; type: cell-based
# [9] = target: T2, Aurora kinase A (Homo sapiens) (UniProt O14965); test: Inhibition of AurA ATP Loop labeling site in human A-375 cells at 0.5 uM by KiNativ Profiling analysis relative to control; type: cell-based
# T2 sequence (whole entry): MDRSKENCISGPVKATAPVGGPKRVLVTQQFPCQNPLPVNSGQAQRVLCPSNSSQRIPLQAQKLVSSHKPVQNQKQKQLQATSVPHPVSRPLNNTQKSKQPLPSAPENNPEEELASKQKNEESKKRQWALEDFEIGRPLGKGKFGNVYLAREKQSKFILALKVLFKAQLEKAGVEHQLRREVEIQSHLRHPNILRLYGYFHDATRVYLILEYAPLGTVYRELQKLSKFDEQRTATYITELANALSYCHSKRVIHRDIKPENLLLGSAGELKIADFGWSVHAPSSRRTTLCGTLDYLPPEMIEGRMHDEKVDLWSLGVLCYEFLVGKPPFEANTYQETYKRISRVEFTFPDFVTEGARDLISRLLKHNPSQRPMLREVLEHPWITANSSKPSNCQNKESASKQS
# Summary of the method: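 Live A375 melanoma cells were treated with compound at 5 or 0.5 μM, then lysed. The lysates were labeled with a lysine-reactive ATP or ADP-biotin probe. Kinase protection from probe labeling was measured by KiNativ.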
# [10] = target: T3, Serine/threonine-protein kinase Nek9 (Homo sapiens) (UniProt Q8TD19); test: Inhibition of NEK9 Lys1 labeling site harbouring RTEDDSLVVWKEVDLTR in human A-375 cells at 0.05 uM by KiNativ Profiling analysis relative to control; type: cell-based
# T3 sequence (whole entry): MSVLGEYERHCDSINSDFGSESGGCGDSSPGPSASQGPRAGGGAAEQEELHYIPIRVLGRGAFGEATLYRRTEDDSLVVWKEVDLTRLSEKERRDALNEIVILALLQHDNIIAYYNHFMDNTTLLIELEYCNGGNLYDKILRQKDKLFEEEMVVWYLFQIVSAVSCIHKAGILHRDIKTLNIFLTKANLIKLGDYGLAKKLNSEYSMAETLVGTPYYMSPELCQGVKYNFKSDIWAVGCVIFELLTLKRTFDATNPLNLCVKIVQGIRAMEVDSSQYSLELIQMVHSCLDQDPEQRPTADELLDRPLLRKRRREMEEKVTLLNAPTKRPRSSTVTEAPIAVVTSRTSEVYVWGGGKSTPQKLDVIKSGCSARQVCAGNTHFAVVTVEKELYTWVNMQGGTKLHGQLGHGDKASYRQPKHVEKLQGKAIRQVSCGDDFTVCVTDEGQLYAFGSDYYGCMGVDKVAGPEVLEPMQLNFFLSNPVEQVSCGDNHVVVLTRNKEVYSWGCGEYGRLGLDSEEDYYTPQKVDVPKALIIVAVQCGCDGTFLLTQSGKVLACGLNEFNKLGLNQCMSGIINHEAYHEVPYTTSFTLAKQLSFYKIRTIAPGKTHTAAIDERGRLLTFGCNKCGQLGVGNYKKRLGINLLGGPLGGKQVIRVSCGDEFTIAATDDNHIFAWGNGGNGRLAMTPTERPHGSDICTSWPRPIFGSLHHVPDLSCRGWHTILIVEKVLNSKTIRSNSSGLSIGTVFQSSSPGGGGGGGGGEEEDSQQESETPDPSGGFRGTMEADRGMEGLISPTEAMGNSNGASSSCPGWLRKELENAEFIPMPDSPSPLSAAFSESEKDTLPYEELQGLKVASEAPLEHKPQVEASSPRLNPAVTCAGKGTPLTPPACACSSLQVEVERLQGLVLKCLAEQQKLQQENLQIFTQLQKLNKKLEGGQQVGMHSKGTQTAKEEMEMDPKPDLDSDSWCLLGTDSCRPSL
# Receptor tyrosine-protein kinase erbB-3 (Homo sapiens), sequence (P21860 whole entry): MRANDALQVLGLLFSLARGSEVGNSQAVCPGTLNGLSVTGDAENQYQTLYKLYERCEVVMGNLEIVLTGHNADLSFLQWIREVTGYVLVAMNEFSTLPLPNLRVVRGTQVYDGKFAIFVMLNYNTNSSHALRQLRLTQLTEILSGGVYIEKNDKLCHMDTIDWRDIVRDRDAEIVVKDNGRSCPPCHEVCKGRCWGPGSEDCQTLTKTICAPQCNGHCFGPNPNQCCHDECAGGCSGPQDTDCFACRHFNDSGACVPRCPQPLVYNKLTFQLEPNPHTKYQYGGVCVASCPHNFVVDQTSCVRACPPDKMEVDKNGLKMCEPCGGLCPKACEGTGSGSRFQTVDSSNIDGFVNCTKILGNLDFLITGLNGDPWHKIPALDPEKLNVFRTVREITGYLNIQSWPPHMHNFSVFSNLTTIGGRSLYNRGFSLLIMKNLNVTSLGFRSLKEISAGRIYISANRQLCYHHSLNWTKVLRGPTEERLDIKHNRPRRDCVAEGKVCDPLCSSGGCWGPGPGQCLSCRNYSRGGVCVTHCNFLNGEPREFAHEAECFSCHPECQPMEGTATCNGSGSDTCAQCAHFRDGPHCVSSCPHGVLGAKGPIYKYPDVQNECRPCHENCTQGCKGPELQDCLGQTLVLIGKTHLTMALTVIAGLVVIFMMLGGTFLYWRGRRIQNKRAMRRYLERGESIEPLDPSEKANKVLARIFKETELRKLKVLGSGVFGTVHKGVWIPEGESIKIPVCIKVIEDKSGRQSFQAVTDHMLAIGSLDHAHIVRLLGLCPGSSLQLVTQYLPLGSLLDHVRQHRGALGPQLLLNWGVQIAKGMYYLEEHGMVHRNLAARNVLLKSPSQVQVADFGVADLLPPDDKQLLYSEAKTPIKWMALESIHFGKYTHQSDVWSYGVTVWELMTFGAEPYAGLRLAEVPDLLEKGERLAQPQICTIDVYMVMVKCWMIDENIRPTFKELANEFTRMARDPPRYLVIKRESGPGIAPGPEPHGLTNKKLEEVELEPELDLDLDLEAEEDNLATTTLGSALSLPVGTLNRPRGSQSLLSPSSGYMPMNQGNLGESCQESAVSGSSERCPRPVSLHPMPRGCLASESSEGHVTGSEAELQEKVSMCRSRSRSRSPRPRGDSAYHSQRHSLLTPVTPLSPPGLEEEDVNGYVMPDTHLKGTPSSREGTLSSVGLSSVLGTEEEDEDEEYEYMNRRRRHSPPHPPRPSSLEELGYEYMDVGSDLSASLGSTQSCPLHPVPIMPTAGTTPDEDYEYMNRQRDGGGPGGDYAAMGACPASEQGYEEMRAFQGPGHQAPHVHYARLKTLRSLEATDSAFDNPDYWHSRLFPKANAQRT
# Calcium/calmodulin-dependent protein kinase type II subunit gamma (Homo sapiens), sequence (Q13555 whole entry): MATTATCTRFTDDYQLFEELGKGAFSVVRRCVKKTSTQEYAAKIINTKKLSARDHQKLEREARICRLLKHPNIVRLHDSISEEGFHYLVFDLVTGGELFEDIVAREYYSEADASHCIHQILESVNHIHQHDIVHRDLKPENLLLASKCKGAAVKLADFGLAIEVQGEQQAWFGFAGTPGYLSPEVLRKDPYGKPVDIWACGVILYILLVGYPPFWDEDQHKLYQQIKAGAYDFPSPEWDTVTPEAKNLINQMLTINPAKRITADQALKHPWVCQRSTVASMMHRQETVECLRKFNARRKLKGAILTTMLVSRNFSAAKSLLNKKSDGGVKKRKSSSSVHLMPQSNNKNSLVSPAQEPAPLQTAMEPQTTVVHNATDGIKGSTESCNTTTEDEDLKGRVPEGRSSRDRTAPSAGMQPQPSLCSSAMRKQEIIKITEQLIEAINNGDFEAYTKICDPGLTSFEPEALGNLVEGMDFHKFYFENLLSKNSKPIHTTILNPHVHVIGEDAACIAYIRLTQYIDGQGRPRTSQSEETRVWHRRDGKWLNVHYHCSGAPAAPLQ
# Cyclin-dependent kinase 16 (Homo sapiens), sequence (Q00536 whole entry): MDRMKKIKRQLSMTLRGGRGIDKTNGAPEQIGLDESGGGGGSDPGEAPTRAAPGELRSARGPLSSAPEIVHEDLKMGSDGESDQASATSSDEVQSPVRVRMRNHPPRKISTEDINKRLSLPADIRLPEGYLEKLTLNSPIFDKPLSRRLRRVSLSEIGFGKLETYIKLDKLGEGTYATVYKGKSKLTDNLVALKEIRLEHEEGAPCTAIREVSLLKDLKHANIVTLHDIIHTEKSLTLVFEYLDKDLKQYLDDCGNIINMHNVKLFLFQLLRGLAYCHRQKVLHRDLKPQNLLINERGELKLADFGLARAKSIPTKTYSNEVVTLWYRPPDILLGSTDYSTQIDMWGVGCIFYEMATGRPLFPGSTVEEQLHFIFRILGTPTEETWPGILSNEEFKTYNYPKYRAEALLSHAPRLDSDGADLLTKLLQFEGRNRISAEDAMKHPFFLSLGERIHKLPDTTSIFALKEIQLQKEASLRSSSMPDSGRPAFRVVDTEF
# Mitogen-activated protein kinase 10, sequence (P53779 whole entry): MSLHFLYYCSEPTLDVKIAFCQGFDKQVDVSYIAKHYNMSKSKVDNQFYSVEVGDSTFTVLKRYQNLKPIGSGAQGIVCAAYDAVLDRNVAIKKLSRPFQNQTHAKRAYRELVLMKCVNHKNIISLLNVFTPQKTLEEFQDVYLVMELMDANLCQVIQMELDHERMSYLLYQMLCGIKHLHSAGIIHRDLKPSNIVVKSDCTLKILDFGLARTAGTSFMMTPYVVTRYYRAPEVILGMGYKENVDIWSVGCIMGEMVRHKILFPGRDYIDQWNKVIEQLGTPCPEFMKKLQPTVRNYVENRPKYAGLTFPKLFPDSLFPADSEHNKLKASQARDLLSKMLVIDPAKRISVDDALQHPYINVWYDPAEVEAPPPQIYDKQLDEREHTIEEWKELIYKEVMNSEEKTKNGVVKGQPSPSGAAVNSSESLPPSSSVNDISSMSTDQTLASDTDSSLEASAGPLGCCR
# Calcium/calmodulin-dependent protein kinase type II subunit delta (Homo sapiens), sequence (Q13557 whole entry): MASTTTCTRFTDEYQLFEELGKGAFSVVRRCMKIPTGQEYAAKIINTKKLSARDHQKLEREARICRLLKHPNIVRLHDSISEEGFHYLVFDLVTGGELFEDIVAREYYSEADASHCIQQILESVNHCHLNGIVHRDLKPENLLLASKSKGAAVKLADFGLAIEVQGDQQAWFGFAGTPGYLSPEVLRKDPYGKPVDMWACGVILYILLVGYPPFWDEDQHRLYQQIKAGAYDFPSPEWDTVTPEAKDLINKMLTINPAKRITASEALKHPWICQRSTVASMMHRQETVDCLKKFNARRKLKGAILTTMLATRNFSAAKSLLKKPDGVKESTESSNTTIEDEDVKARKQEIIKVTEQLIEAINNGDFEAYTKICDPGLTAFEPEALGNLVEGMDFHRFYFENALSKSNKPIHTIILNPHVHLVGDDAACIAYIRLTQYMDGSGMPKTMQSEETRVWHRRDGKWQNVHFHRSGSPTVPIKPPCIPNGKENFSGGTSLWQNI
Compound,inhibition at 0.5 µM [1] [%],inhibition [2] [%],inhibition [3] [%],inhibition [4] [%],IC50 [5] [µM],inhibition [6] [%],inhibition [7] [%],inhibition [8] [%],inhibition [9] [%],inhibition [10] [%]
CNc1cc(Oc2cc(C(=O)Nc3cc(N4CCN(C)CC4)cc(C(F)(F)F)c3)ccc2C)ncn1,50,,,,,,,,,
CCN1CCN(Cc2ccc(NC(=O)c3ccc(C)c(/C=C/c4cnc5[nH]ccc5c4OC)c3)cc2C(F)(F)F)CC1,,30.2,34.3,12.2,> 10,80.4,26,11.2,30.2,18.8
CNc1cc(Oc2cc(C(=O)Nc3cc(-n4cnc(C)c4)cc(C(F)(F)F)c3)ccc2C)ncn1,50,,,,,,,,,
CCN1CCN(Cc2ccc(NC(=O)c3ccc(C)c(Oc4ccnc5[nH]ccc45)c3)cc2C(F)(F)F)CC1,,47.7,19.2,5.1,> 10,77.1,8.7,4.1,31.2,1.8

# — ChEMBL document CHEMBL5696442, “Discovery of type II inhibitors of TGFβ-activated kinase 1 (TAK1) and mitogen-activated protein kinase kinase kinase kinase 2 (MAP4K2)” (J Med Chem, 2015)
